This is an account of results in ChEMBL document CHEMBL5335820, “Novel quinolinepiperazinyl-aryltetrazoles targeting the blood stage of Plasmodium falciparum” (RSC Med Chem, 2024).

Each structure is given as a SMILES string. The source made the active and inactive calls. No cut-off for these calls is given here. Bounds are passed on as bounds.

Data set [1] can be described thus: Cytotoxicity against human HEK293 cells assessed as reduction in cell viability incubated for 24 hrs by MTT assay. In kind it is toxicity, cell-based. In general terms: Formazan colour is commonly taken as a measure of viable cells.
The test system of data set [2] is Plasmodium falciparum. Nature of the data set: Synergistic antiplasmodial activity against multidrug-resistant Plasmodium falciparum Cam3.1R539T infected in human erythrocytes at 8 times IC50 concentration incubated for 72 hrs in presence of pyrimethamine by SYBR green I staining based fluorescence assay. The data set is classed as functional, organism-based. The settings on record: Erythrocyte. The essentials: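 P. falciparum Cam3.1R539T in O+ human erythrocytes, 1% parasitemia, 2% haematocrit. 8× IC50 stocks of test compound and standard drug were mixed at molar ratios 4:1, 3:2, 2:3 and 1:4, then serially diluted two-fold. Plates were incubated 72 h at 37 °C and read by SYBR Green I lysis. Controls were 0.4% DMSO (100% growth) and 4 μM chloroquine (0% growth). ΣFIC = FICA + FICB; <1 synergistic, 1.0–2.0 additive, >2.0 antagonistic.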

Data set [3] can be described thus: Resistance index, ratio of IC50 of chloroquine resistant Plasmodium falciparum INDO to chloroquine sensitive Plasmodium falciparum 3D7. In kind it is functional. The essentials: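 Resistance index = IC50 against PfINDO / IC50 against Pf3D7. Both IC50s came from 72 h SYBR Green I assays.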
Data set [4] in a line: Toxicity in mouse assessed as coma at 100 mg/kg, po measured after 45 mins. Conditions: in vivo, 0.75 h. In kind it is organism-based. The essentials:
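Acute oral toxicity per OECD 423. Mice were fasted 4 h, given a single 100 mg/kg oral dose, and observed for 45 min for signs of acute toxicity, compared with untreated controls.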

The test system of data set [5] is Plasmodium falciparum. Nature of the data set: Antimalarial activity against chloroquine resistant trophozoites-stage Plasmodium falciparum INDO infected in human erythrocytes assessed as inhibition of parasite growth incubated for 12 hrs. In kind it is functional, organism-based. Conditions: Erythrocyte. Put shortly: (§1)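 PfINDO cultures were staged at 0–6 h (rings), 18–22 h (trophozoites), 30–34 h (early schizonts) and 40–44 h (late schizonts) post-invasion. Each was exposed to varying concentrations for 12 h, washed free of compound by centrifugation, and grown 48 h in drug-free medium. IC50 came from growth curves, with untreated culture as 100% and chloroquine-treated culture as 0% growth.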

In data set [6] the test system is Plasmodium falciparum. As to the kind of experiment: Antiplasmodial activity against chloroquine resistant Plasmodium falciparum INDO infected in human erythrocytes assessed as inhibition of parasite growth at 100 uM incubated for 72 hrs by SYBR green I staining based fluorescence plate reader analysis relative to control. In kind it is functional. Conditions: Erythrocyte. Put shortly: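 Single-concentration screen at 100 μM against PfINDO, triplicate wells, 72 h. Final DMSO was 0.4%. Growth was read by SYBR Green I lysis (excitation 485, emission 530 nm) and expressed relative to untreated culture, taken as 100% growth.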

Data set [7] is described as follows: Binding affinity to Plasmodium falciparum GAP50 assessed as equilibrium dissociation constant by SPR analysis. Put shortly:
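GAP50 at 50 μg ml−1 in 10 mM acetate pH 4.5 was amine-coupled (EDC/NHS) onto a CM5 chip. Analytes at several concentrations in 5% DMSO/1× PBS; association 60 s, dissociation 120 s, flow 30 μl min−1. Regeneration with 10 mM glycine pH 3.0 for 30 s. Sensorgrams fitted to a 1:1 Langmuir model giving ka, kd and KD.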
For orientation: SPR reads the build-up and loss of mass on a sensor chip optically.

Data set [8] has as its system Plasmodium falciparum. As to the kind of experiment: Antiplasmodial activity against chloroquine resistant segmental schizont stage Plasmodium falciparum INDO infected in human erythrocytes assessed inhibition of rupture at 5.62 uM preincubated with compound for 8 hrs followed by media replacement without compound and measured after 48 hrs by SYBR Green staining based FACS analysis. In kind it is functional, organism-based. The settings on record: Erythrocyte. Background: Flow cytometry measures light scatter and fluorescence of single cells or particles in a stream.

The subject of data set [9] is Plasmodium falciparum. As to the kind of experiment: Antiplasmodial activity against chloroquine resistant Plasmodium falciparum INDO infected in human erythrocytes assessed as inhibition of parasite growth incubated for 72 hrs by SYBR green I staining based fluorescence plate reader analysis. The data set is classed as functional, organism-based. The settings on record: Erythrocyte. The essentials:
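Pf3D7 or PfINDO was cultured in O+ human erythrocytes at 37 °C under 5% O2/5% CO2/90% N2 and ring-synchronised with 5% sorbitol. Cultures were exposed to 0–100 μM in triplicate for 72 h, with final DMSO 0.4%. After SYBR Green I lysis buffer (1 h, dark, 37 °C), fluorescence was read at 485/530 nm. Chloroquine-well counts were subtracted as background, and IC50 was obtained by non-linear regression.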

Data set [10] has as its system Plasmodium falciparum. As to the kind of experiment: Antiplasmodial activity against chloroquine resistant early ring stage Plasmodium falciparum INDO infected in human erythrocytes assessed as reduction in parasite growth at 10 times IC50 concentration preincubated for 6 hrs followed by media replacement without compound for 66 hrs and measured after 72 hrs by Giemsa-staining based analysis. In kind it is functional, organism-based. The settings on record: Erythrocyte. Put shortly:
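Ring-stage survival assay. PfCam3.1R539T or PfINDO rings (0–3 h post-invasion), 1% parasitemia, 2% haematocrit, were exposed to 10× IC50 for 6 h. Compound was removed by three PBS washes, then cultures were grown 66 h in fresh medium. At 72 h, stage progression was assessed on Giemsa smears and revival by SYBR Green I lysis. Triplicate biological samples.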

Data set [11] concerns Plasmodium falciparum. Nature of the data set: Antiplasmodial activity against chloroquine resistant ring-stage Plasmodium falciparum INDO infected in human erythrocytes assessed as inhibition of parasite growth incubated for 12 hrs. In kind it is functional, organism-based. The settings on record: Erythrocyte. Put shortly: as §1
In data set [12] the test system is Plasmodium falciparum. Nature of the data set: Binding affinity to Plasmodium falciparum GAP50 assessed as association constant by SPR analysis. The essentials:
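SPR: GAP50 at 50 μg/ml in 10 mM acetate pH 4.5 was immobilised on a CM5 chip by EDC/NHS coupling. Analytes were run in 5% DMSO/PBS at 30 μl/min, with 60 s association and 120 s dissociation. The chip was regenerated with 10 mM glycine pH 3.0 for 30 s. Fits used a 1:1 Langmuir model.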

For data set [13], the system named is Plasmodium falciparum. Nature of the data set: Antiplasmodial activity against chloroquine sensitive Plasmodium falciparum 3D7 infected in human erythrocytes assessed as inhibition of parasite growth at 100 uM incubated for 72 hrs by SYBR green I staining based fluorescence plate reader analysis relative to control. In kind it is functional. The settings on record: 3D7, Erythrocyte. The essentials: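 Pf3D7 grown in O+ human erythrocytes at 4% haematocrit, Albumax (0.05%)-RPMI, 37 °C, 5% O2/5% CO2/90% N2, sorbitol-synchronised at ring stage. Single-point screen at 100 μM, final DMSO 0.4%, triplicate wells, 72 h. Read-out by SYBR Green I lysis buffer (Tris pH 7.5, EDTA, saponin, Triton X-100), 1 h dark at 37 °C, ex 485/em 530 nm. Growth expressed relative to untreated culture.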

For data set [14], the system named is Plasmodium falciparum. Nature of the data set: Antiplasmodial activity against chloroquine resistant schizont stage Plasmodium falciparum INDO infected in human erythrocytes assessed as decrease in parasitemia at 4.30 uM incubated for 4 hrs by time-kill kinetics based FACS analysis. Conditions: Erythrocyte, dose 4.3 µM. In kind it is functional, organism-based. Put shortly: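 PfINDO early schizonts (32–36 h post-invasion) and late schizonts (42–45 h post-invasion) were exposed to 5.62 or 4.30 μM for up to 16 h, washed at 4 h intervals, then cultured drug-free to a total of 96 h. Parasitemia was counted by FACS on 10^5 cells at the end of the second cycle; schizont rupture was checked microscopically.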

The test system of data set [15] is Plasmodium falciparum. Nature of the data set: Antiplasmodial activity against chloroquine resistant ring stage Plasmodium falciparum INDO infected in human erythrocytes assessed as reduction in parasitemia at 1.79 uM incubated for 12 hrs by time-kill kinetics based FACS analysis relative to control. The data set is classed as functional, Erythrocyte. Also noted: scale not given: the % may be the effect or the level left. The essentials: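 PfINDO rings were exposed to 2.25 or 1.79 μM, with compound washed out by centrifugation at 12, 24, 36, 48 or 57 h. Cultures were then grown drug-free to a total of 96 h. Parasitemia at the end of the second cycle was counted by FACS on 10^5 cells.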

The CC50 is the concentration that lowers cell viability or growth by half. Usually IC50 stands for the concentration needed to halve the response being measured. What is called inhibition is the drop in the measured response relative to a control, in per cent. A word on the Kd: it is the constant that tells how readily two partners part at equilibrium. With `Clc1ccc2c(N3CCN(CCCn4nnc(-c5ccc(Br)cc5)n4)CC3)ccnc2c1`, the CC50 at 24 h in [1] was 400 µM. In addition, the result in the data set on Plasmodium falciparum [2] and with Plasmodium falciparum [8] was Active. Moreover, the Ratio IC50 in data set [3] is 1.21. The Activity entry in data set [4] was “Non-Toxic”. Also, the IC50 was 2.16 µM in the data set with Plasmodium falciparum [5], 2.25 µM with Plasmodium falciparum [9] and 2.27 µM with Plasmodium falciparum [11]. Also, the inhibition at 100 µM in the data set on Plasmodium falciparum [6] and in the data set with Plasmodium falciparum [13] was above 50% in each case. Besides, the Kd in [7] was below 100 µM. Besides, the outcome in the data set with Plasmodium falciparum [10] was inactive. Further, in the data set with Plasmodium falciparum [12], the Ka was determined as 2610 M⁻¹ s⁻¹.

Take `O=C(Cn1nnc(-c2cccc([N+](=O)[O-])c2)n1)N1CCN(c2ccnc3cc(Cl)ccc23)CC1`: in [1], the half-maximal cytotoxic concentration (CC50) at 24 h was above 400 µM. Further, the Ratio IC50 in [3] amounted to 0.8. In addition, the Activity entry in data set [4] was “Non-Toxic”; in the data set with Plasmodium falciparum [15], around 22%. For the same compound, the concentration for half-maximal inhibition (IC50) was 2.72 µM in the data set on Plasmodium falciparum [5], 1.79 µM in the data set with Plasmodium falciparum [9] and 7.51 µM in the data set with Plasmodium falciparum [11]. The inhibition at 100 µM in the data set on Plasmodium falciparum [6] and with Plasmodium falciparum [13] was above 50% in each case. In data set [7], the dissociation constant (Kd) is below 100 µM. The outcome in the data set with Plasmodium falciparum [10] was inactive. Further, the outcome in the data set on Plasmodium falciparum [14] was Active. In addition, the Ka in the data set on Plasmodium falciparum [12] was found to be 1920 M⁻¹ s⁻¹.
